Source: PubChem
PGC1a acetyl inh: PGC1a acetylation modulation, inhibitor mode. AID 651687. 350,000 tested, 0.17% active. inhibition, % at 15.6 µM. U2OS PGC1a acetylation, AlphaScreen anti-acetyl-lysine; with virally co-expressed GCN5 acetyltransferase;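 active = every replicate shows inhibition of at least 40%; inconclusive = mean inhibition at least 40% but some replicate below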
PAX8 inh HTS: inhibitors of PAX8 transcriptional activity in RMG-I cells; RMG-I TPO-luciferase reporter, SteadyGlo, 24 h; AID 652154; 360,000 tested, 1.2% active; inhibition, % at 12.6 µM;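 active = mean replicate inhibition at least 60% with every replicate also reaching 60%; inconclusive = only one of the two criteria is met; inactive = mean below 60% and not all replicates reaching 60%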;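 note: luciferase light reporting Pax8 driven TPO promoter activity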
Env fusion inh: blocks HIV Env-driven cell-cell fusion; 360,000 tested, 1.1% active; AID 651610; inhibition, % at 12.3 µM; HeLa-JRFL Env/CEM21 cell fusion, luciferase;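 active = mean replicate inhibition score of at least 50 and every replicate individually at or above 50; inconclusive = only one of the two criteria met; inactive = mean below 50 and not all replicates reaching 50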
EWS-Fli inh: inhibitors of EWS/Fli oncoprotein transcriptional activity. A673 NR0B1-luciferase reporter, viability-normalised. inhibition, % at 12.6 µM. 350,000 tested, 0.67% active;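 active = mean inhibition of at least 50% after viability correction, with every replicate also passing that limit; inconclusive = mean reaches 50% but only one of two replicates passes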;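 note: firefly luciferase signal divided by Alamar Blue viability fluorescence both relative to DMSO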
CFTR F508del cor: correctors of CFTR F508del function in bronchial epithelial cells | 350,000 tested, 0.36% active | activity (quench increase), % at 7.58 µM | AID 720511 | CFBE cells, YFP halide quenching; stimulated with forskolin plus potentiator P3; % fluorescence drop versus neutral controls;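 active = mean added fluorescence quench of at least 8% versus neutral control, with both replicates also reaching 8%; inconclusive = only one of the mean or replicate conditions met; inactive = mean below 8% and not both replicates reaching 8%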;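 note: cells transiently co-express mutant CFTR-F508del with the halide-sensitive YFP; corrector assay measuring rescue of mutant channel to the surface after 24 h compound exposure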
FN deposit inh: fibronectin deposition inhibition; 350,000 tested, 0.086% active; AID 743247; AH1F fibroblasts, Alexa488-fibronectin deposition fluorescence, overnight; inhibition, % at 12.6 µM;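 active = mean inhibition across replicates of 30% or more, regardless of how many single replicates reach that level; inconclusive = mean under 30% yet at least half of replicates reach 30%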
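Assay system: AH1F fibroblasts / Quantity: 10000 cells per well / Medium: DMEM plus 2% serum, read in PBS / Reagent: labelled fibronectin 24 nM / Dosing: single dose, pinned / Times: 1 h cell attachment, overnight exposure to compound and label / Signal: fluorescence, ex 485 nm, em 525 nm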
Of the large screens only hits and unclear results are named; the others gave an inactive call; ! = a repeat was not active; [ ] = another dose, or the depositor's remark. Compounds with a hit are over-represented: about 2.3% of the library has one in this group of screens.

O=C(c1cc2sccc2n1Cc1ccc(F)cc1)N1CCN(c2nc3ccccc3s2)CC1	Env fusion inh 87 (no result: EWS-Fli inh, CFTR F508del cor)
COC(=O)c1ccc(C(=O)OC)c(NC(=O)CSc2nc(-c3ccco3)cc(C(F)(F)F)n2)c1	none (no result: PAX8 inh HTS, Env fusion inh, EWS-Fli inh, CFTR F508del cor, FN deposit inh)
O=c1c2ccccc2cnn1-c1nc2ccccc2[nH]1	PAX8 inh HTS 114, Env fusion inh 63, EWS-Fli inh 91 (no result: PGC1a acetyl inh, FN deposit inh)
COc1ccccc1CNC(=O)C[C@H]1CC[C@H](NC(C)=O)[C@@H](CO)O1	none
O=C(NC1CCCCC1)C(c1ccc2ncccc2c1)N(Cc1cccs1)C(=O)c1cccs1 (stereo unspecified)	none (no result: PAX8 inh HTS, Env fusion inh, EWS-Fli inh, CFTR F508del cor, FN deposit inh)
N#C[C@@H]1[C@@H](c2ccc(-c3ccccc3F)cc2)[C@@H](CO)N1C(=O)C1CCC1	PAX8 inh HTS 82
O=C(C[C@@H]1CC[C@@H]2[C@H](COC[C@H](O)CN2S(=O)(=O)c2cccc(Cl)c2)O1)N1CCCCC1	none
C[C@@H]1CN([C@@H](C)CO)C(=O)c2cccc(NC(=O)c3ccncc3)c2O[C@H]1CN(C)CC1CCCCC1	Env fusion inh 99[16.7 µM] (no result: PGC1a acetyl inh)
O=S(=O)(c1ccc(F)cc1)N1CC[C@H]2[C@H](CO)Nc3ccc(-c4ccc(F)cc4)cc3[C@H]21	none (no result: Env fusion inh)
O=C(CC1CC1)N[C@@H]1CC[C@@H](CCNS(=O)(=O)c2ccc(Cl)cc2)O[C@@H]1CO	PGC1a acetyl inh 56
Cc1cccc(Nc2nc(N)c([N+](=O)[O-])c(N3CC(C)CC(C)C3)n2)c1 (stereo unspecified)	PAX8 inh HTS 71 (no result: PGC1a acetyl inh, Env fusion inh)
O=C(c1ccccc1)N1CC(=O)N2[C@@H](CO)[C@@H](c3ccc(C#Cc4ccccc4)cc3)[C@@H]2C1	none (no result: PAX8 inh HTS, Env fusion inh, EWS-Fli inh, FN deposit inh)
C[C@@H]1CN([C@@H](C)CO)C(=O)c2cccc(NC(=O)c3ccncc3)c2O[C@@H]1CN(C)S(=O)(=O)c1cccs1	PAX8 inh HTS 98 (no result: FN deposit inh)
COc1ccc(C2c3cc4c(cc3OC(N3CCOCC3)C2C)OCO4)c(OC)c1 (stereo unspecified)	EWS-Fli inh 60 (no result: PGC1a acetyl inh)
COc1ccc(S(=O)(=O)Nc2ccc3c(c2)C(=O)N([C@H](C)CO)C[C@H](C)[C@H](CN(C)S(=O)(=O)c2ccc(F)cc2)OCCCC[C@H](C)O3)cc1	PAX8 inh HTS 77 (no result: FN deposit inh)
O=C(NCc1ccccc1)C1C(c2ccccc2)=Nc2ccccc2N1C(=O)c1cnccn1 (stereo unspecified)	none (no result: PGC1a acetyl inh)
CCOC(=O)[C@]12CCCC=C1N(Cc1cccc3ccccc13)C(=O)[C@H](CC(=O)NCc1cccc(C(F)(F)F)c1)C2	CFTR F508del cor 11 (no result: PGC1a acetyl inh)
C[C@H](CO)N1C[C@H](C)[C@@H](CN(C)S(=O)(=O)c2ccc(F)cc2)Oc2cc(C#Cc3ccc(F)cc3)ccc2S1(=O)=O	none (no result: PAX8 inh HTS)
C[C@@H]1CC[C@H]2C(=O)N3[C@@H](CC[C@@H](C)[C@@H]3c3ccc(Br)cc3)C(=O)N2[C@H]1c1ccc(Br)cc1	Env fusion inh 77 (no result: PGC1a acetyl inh)
C/C=C/c1ccc([C@H]2[C@H](CO)N(C(=O)c3cnccn3)C23CN(C(=O)C2CC2)C3)cc1	none
CCCOc1ccc(C(F)(F)F)cc1NC(=O)CCc1c(C)noc1C	Env fusion inh 98.5
C[C@H]1CN([C@@H](C)CO)C(=O)c2cccc(NC(=O)C3CCCCC3)c2O[C@@H]1CN(C)CC1CCCCC1	none (no result: FN deposit inh)
CC(C)NC(=O)Nc1ccc2c(c1)C(=O)N([C@H](C)CO)C[C@H](C)[C@@H](CN(C)Cc1ccncc1)O2	none (no result: Env fusion inh, FN deposit inh)
O=C1CSC(c2ccccc2)N1c1ccc(-c2ccccc2)cc1 (stereo unspecified)	none (no result: FN deposit inh)
C[C@@H]1CCCCO[C@@H](CN(C)Cc2ccncc2)[C@@H](C)CN([C@@H](C)CO)C(=O)c2cc(NC(=O)Nc3ccccc3)ccc2O1	none (no result: EWS-Fli inh)
O=C(CN1CCOCC1)N[C@H]1CC[C@@H](CCNC(=O)C2CCCCC2)O[C@@H]1CO	none
CCCNC(=O)Nc1ccc2c(c1)C(=O)N(C)[C@@H]1CC[C@@H](CC(=O)O)O[C@@H]1CO2	none
CO[C@@H]1CN(C)C(=O)c2cc(NC(=O)c3ccc(Oc4ccccc4)cc3)ccc2OC[C@H](C)NC[C@H]1C	EWS-Fli inh 69
COC(=O)c1ccc(CSC2=NC[C@@H]3[C@@H]4C(=O)N(Cc5ccccc5)C(=O)[C@@H]4[C@](C)(C(=O)OC)N23)cc1	none
COc1ccc(S(=O)(=O)Nc2ccc3c(c2)C(=O)N([C@@H](C)CO)C[C@H](C)[C@@H](CN(C)Cc2ccc(Cl)c(Cl)c2)OCCCC[C@H](C)O3)cc1	Env fusion inh 59[16.7 µM] (no result: FN deposit inh)
CCOC(=O)c1ccc(-c2c(-c3cc(OC)c(OC)c(OC)c3)noc2C)cc1F	CFTR F508del cor 16.2
CCC(C)c1ccc(NC(=O)c2ccco2)cc1 (stereo unspecified)	EWS-Fli inh 58
C=C(C(=O)c1ccccc1)C(C)CC(=O)c1ccccc1 (stereo unspecified)	PAX8 inh HTS 62 (no result: PGC1a acetyl inh, EWS-Fli inh, CFTR F508del cor)
O=C(C[C@H]1CC[C@@H]2[C@H](COC[C@@H](O)CN2S(=O)(=O)c2ccccc2)O1)Nc1ccc(-c2ccccc2)cc1	CFTR F508del cor 8.3 (no result: Env fusion inh)
Nc1nc(Nc2ccc(Cl)cc2)nc(NCc2ccco2)c1[N+](=O)[O-]	Env fusion inh 59
C[C@@H]1COC(=O)[C@H](Cc2ccc(F)cc2)CC/C=C/C[C@@H](CC(=O)N[C@@H](CO)Cc2ccccc2)C(=O)N1	none (no result: PGC1a acetyl inh)
COc1cccc(NC(=O)N[C@H]2CC[C@@H](CC(=O)N3CCCCC3)O[C@@H]2CO)c1	none (no result: FN deposit inh)
CCCNC(=O)[C@@H]1[C@@H](CO)[C@@H]2Cn3c(ccc(-c4ccccc4F)c3=O)[C@H]1N2CCC	none (no result: PGC1a acetyl inh, PAX8 inh HTS, Env fusion inh, FN deposit inh)
CO[C@@H]1CN(C)C(=O)c2cc(NC(=O)c3ccc(-c4ccccc4)cc3)ccc2OC[C@H](C)NC[C@H]1C	PAX8 inh HTS 84, EWS-Fli inh 54 (no result: Env fusion inh)
CCOc1ccccc1C(=O)NCC(=O)NNC(=O)CN(C)S(=O)(=O)c1ccc(Cl)cc1	Env fusion inh 69
CCOC(=O)[C@]12CCCC=C1N(Cc1ccccc1)C(=O)[C@H](CC(=O)NCc1ccc(OC)c(OC)c1)C2	none (no result: PGC1a acetyl inh)
CC(=O)N1[C@@H]2CN(C(=O)NC(C)C)C[C@H]1C2c1ccccc1 (stereo partly specified)	none (no result: PGC1a acetyl inh, PAX8 inh HTS, Env fusion inh, EWS-Fli inh, CFTR F508del cor)
COc1ccc(S(=O)(=O)Nc2ccc3c(c2)C(=O)N([C@H](C)CO)C[C@H](C)[C@H](CN(C)Cc2ccc(Cl)c(Cl)c2)OCCCC[C@@H](C)O3)cc1	none (no result: FN deposit inh)
CCN(CC)C(=S)SSC(=S)N(CC)CC	CFTR F508del cor 14 (no result: Env fusion inh)
CCCCCCCCCCCCCCCC[n+]1cccc(C(=O)N(CC)CC)c1	PAX8 inh HTS 64
